{
  "source": "ChEMBL document CHEMBL5724801",
  "about": "“EUbOPEN Chemogenomics Library - Multiplex” (2024)",
  "tested_on": "HEK-293T",
  "experiment": "Multiplex assay against HEK293T",
  "format": "toxicity, cell-based",
  "settings": "human",
  "procedure,_shortened": "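At seeding, live cells were stained with Hoechst33342, BioTracker Green Microtubule Cytoskeleton Dye, MitoTracker Red and Annexin V Alexa Fluor 680. After compound addition they were imaged on a CQ1 microscope at 37°C and 5% CO2, and CellPathfinder machine-learning gating sorted them into Hoechst high-intensity objects or normal cells, with normal cells further split into healthy, pyknosed or fragmented nuclei and pyknosed cells into mitotic or apoptotic. Tubulin, mitochondrial-mass and membrane-permeability phenotypes are given as per cents of cells with healthy nuclei.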",
  "key": {"[1]": {"settings": "12 h, 1 µM, compound concentration 1 uM"}, "[2]": {"settings": "12 h, 10 µM, compound concentration 10 uM"}, "[3]": {"settings": "24 h, 1 µM, compound concentration 1 uM"}, "[4]": {"settings": "24 h, 10 µM, compound concentration 10 uM"}, "[5]": {"settings": "48 h, 1 µM, compound concentration 1 uM"}, "[6]": {"settings": "48 h, 10 µM, compound concentration 10 uM"}},
  "note": "Values joined by “and” are separate entries in the source; they are usually repeats but may differ in a detail not shown here. Identical values can stand only once.",
  "data": [
    {"compound": "N[C@@]1(C(=O)O)CO[C@H]2[C@H](C(=O)O)[C@H]21", "note": "[LY-379268]", "values": [
      {"measurement": "Population Apoptotic (%)", "setting": "[1]", "result": "40% and 42%"},
      {"measurement": "Population Fragmented Nuclei (%)", "setting": "[1]", "result": 6, "unit": "%"},
      {"measurement": "Population Healthy Nuclei (%)", "setting": "[1]", "result": "81% and 80%"},
      {"measurement": "Population Hoechst High Intensity Objects (%)", "setting": "[1]", "result": "5% and 10%"},
      {"measurement": "Population Membrane Permeable-Phenotype (%)", "setting": "[1]", "result": "0% and 1%"},
      {"measurement": "Population Mitochondria Different-Phenotype (%)", "setting": "[1]", "result": "38% and 57%"},
      {"measurement": "Population Mitotic Cells (%)", "setting": "[1]", "result": "60% and 57%"},
      {"measurement": "Population Normal (%)", "setting": "[1]", "result": "94% and 89%"},
      {"measurement": "Population Pyknosed Nuclei (%)", "setting": "[1]", "result": 12, "unit": "%"},
      {"measurement": "Population Tubulin-Different-Phenotype (%)", "setting": "[1]", "result": "26% and 18%"},
      {"measurement": "Total Cell Count", "setting": "[1]", "result": "396 and 411"},
      {"measurement": "Population Apoptotic (%)", "setting": "[2]", "result": "27% and 52%"},
      {"measurement": "Population Fragmented Nuclei (%)", "setting": "[2]", "result": "10% and 8%"},
      {"measurement": "Population Healthy Nuclei (%)", "setting": "[2]", "result": "78% and 79%"},
      {"measurement": "Population Hoechst High Intensity Objects (%)", "setting": "[2]", "result": "8% and 7%"},
      {"measurement": "Population Membrane Permeable-Phenotype (%)", "setting": "[2]", "result": 0, "unit": "%"},
      {"measurement": "Population Mitochondria Different-Phenotype (%)", "setting": "[2]", "result": "33% and 51%"},
      {"measurement": "Population Mitotic Cells (%)", "setting": "[2]", "result": "72% and 47%"},
      {"measurement": "Population Normal (%)", "setting": "[2]", "result": "91% and 92%"},
      {"measurement": "Population Pyknosed Nuclei (%)", "setting": "[2]", "result": "10% and 12%"},
      {"measurement": "Population Tubulin-Different-Phenotype (%)", "setting": "[2]", "result": "31% and 18%"},
      {"measurement": "Total Cell Count", "setting": "[2]", "result": "437 and 380"},
      {"measurement": "Population Apoptotic (%)", "setting": "[3]", "result": "30% and 29%"},
      {"measurement": "Population Fragmented Nuclei (%)", "setting": "[3]", "result": "8% and 7%"},
      {"measurement": "Population Healthy Nuclei (%)", "setting": "[3]", "result": "79% and 83%"},
      {"measurement": "Population Hoechst High Intensity Objects (%)", "setting": "[3]", "result": "2% and 7%"},
      {"measurement": "Population Membrane Permeable-Phenotype (%)", "setting": "[3]", "result": 0, "unit": "%"},
      {"measurement": "Population Mitochondria Different-Phenotype (%)", "setting": "[3]", "result": "21% and 31%"},
      {"measurement": "Population Mitotic Cells (%)", "setting": "[3]", "result": 70, "unit": "%"},
      {"measurement": "Population Normal (%)", "setting": "[3]", "result": "97% and 92%"},
      {"measurement": "Population Pyknosed Nuclei (%)", "setting": "[3]", "result": "11% and 9%"},
      {"measurement": "Population Tubulin-Different-Phenotype (%)", "setting": "[3]", "result": "20% and 13%"},
      {"measurement": "Total Cell Count", "setting": "[3]", "result": "517 and 481"},
      {"measurement": "Population Apoptotic (%)", "setting": "[4]", "result": "36% and 43%"},
      {"measurement": "Population Fragmented Nuclei (%)", "setting": "[4]", "result": "10% and 8%"},
      {"measurement": "Population Healthy Nuclei (%)", "setting": "[4]", "result": "79% and 82%"},
      {"measurement": "Population Hoechst High Intensity Objects (%)", "setting": "[4]", "result": "6% and 8%"},
      {"measurement": "Population Membrane Permeable-Phenotype (%)", "setting": "[4]", "result": 0, "unit": "%"},
      {"measurement": "Population Mitochondria Different-Phenotype (%)", "setting": "[4]", "result": "24% and 39%"},
      {"measurement": "Population Mitotic Cells (%)", "setting": "[4]", "result": "63% and 56%"},
      {"measurement": "Population Normal (%)", "setting": "[4]", "result": "93% and 91%"},
      {"measurement": "Population Pyknosed Nuclei (%)", "setting": "[4]", "result": 9, "unit": "%"},
      {"measurement": "Population Tubulin-Different-Phenotype (%)", "setting": "[4]", "result": 15, "unit": "%"},
      {"measurement": "Total Cell Count", "setting": "[4]", "result": "551 and 470"},
      {"measurement": "Population Apoptotic (%)", "setting": "[5]", "result": "26% and 33%"},
      {"measurement": "Population Fragmented Nuclei (%)", "setting": "[5]", "result": "13% and 10%"},
      {"measurement": "Population Healthy Nuclei (%)", "setting": "[5]", "result": "79% and 81%"},
      {"measurement": "Population Hoechst High Intensity Objects (%)", "setting": "[5]", "result": "3% and 7%"},
      {"measurement": "Population Membrane Permeable-Phenotype (%)", "setting": "[5]", "result": "1% and 0%"},
      {"measurement": "Population Mitochondria Different-Phenotype (%)", "setting": "[5]", "result": "15% and 22%"},
      {"measurement": "Population Mitotic Cells (%)", "setting": "[5]", "result": "73% and 66%"},
      {"measurement": "Population Normal (%)", "setting": "[5]", "result": "97% and 92%"},
      {"measurement": "Population Pyknosed Nuclei (%)", "setting": "[5]", "result": "6% and 7%"},
      {"measurement": "Population Tubulin-Different-Phenotype (%)", "setting": "[5]", "result": "9% and 14%"},
      {"measurement": "Total Cell Count", "setting": "[5]", "result": "866 and 611"},
      {"measurement": "Population Apoptotic (%)", "setting": "[6]", "result": "24% and 25%"},
      {"measurement": "Population Fragmented Nuclei (%)", "setting": "[6]", "result": "16% and 11%"},
      {"measurement": "Population Healthy Nuclei (%)", "setting": "[6]", "result": "75% and 80%"},
      {"measurement": "Population Hoechst High Intensity Objects (%)", "setting": "[6]", "result": 4, "unit": "%"},
      {"measurement": "Population Membrane Permeable-Phenotype (%)", "setting": "[6]", "result": "1% and 0%"},
      {"measurement": "Population Mitochondria Different-Phenotype (%)", "setting": "[6]", "result": "18% and 19%"},
      {"measurement": "Population Mitotic Cells (%)", "setting": "[6]", "result": 75, "unit": "%"},
      {"measurement": "Population Normal (%)", "setting": "[6]", "result": 95, "unit": "%"},
      {"measurement": "Population Pyknosed Nuclei (%)", "setting": "[6]", "result": 7, "unit": "%"},
      {"measurement": "Population Tubulin-Different-Phenotype (%)", "setting": "[6]", "result": "10% and 9%"},
      {"measurement": "Total Cell Count", "setting": "[6]", "result": "781 and 689"}
    ]}
  ]
}
